What was measured:
MOLT-4 = test: Cytotoxicity against human MOLT4 cells after 24 hrs by SRB assay; format: functional; settings: MOLT-4, 24 h
Method in brief: (§1)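 NCI 60-line screen. Cells in RPMI 1640 with 5% FBS and 2 mM L-glutamine, seeded at 5,000–40,000 cells/well by doubling time, then incubated 24 h at 37 °C, 5% CO2 before dosing. Time-zero plates fixed with TCA at drug addition. DMSO stocks diluted in medium with gentamicin to five concentrations, […]. Protein read by SRB staining. GI50, TGI and LC50 derived relative to control and time-zero.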

HOP-62 = test: Cytotoxicity against human HOP62 cells after 24 hrs by SRB assay; format: functional; settings: HOP-62, 24 h; method in brief: as §1
NCI-H23 = test: Cytotoxicity against human NCI-H23 cells after 24 hrs by SRB assay; format: functional; settings: NCI-H23, 24 h; method in brief: as §1
NCI-H460 = test: Cytotoxicity against human NCI-H460 cells after 24 hrs by SRB assay; format: functional; settings: NCI-H460, 24 h; method in brief: as §1
HCT-15 [1] = test: (§2) Cytotoxicity against human HCT15 cells after 24 hrs by SRB assay; format: functional; settings: HCT-15, 24 h; method in brief: as §1
HT-29 = test: Cytotoxicity against human HT-29 cells after 24 hrs by SRB assay; format: functional; settings: HT-29, 24 h; method in brief: as §1
KM12 = test: Cytotoxicity against human KM12 cells after 24 hrs by SRB assay; format: functional; settings: KM12, 24 h; method in brief: as §1
SNB-75 [2] = test: (§3) Cytotoxicity against human SNB75 cells after 24 hrs by SRB assay; format: functional; settings: SNB-75, 24 h
Method in brief: (§4)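 NCI 60-cell screen. Cells are grown in RPMI 1640 with 5% FBS and 2 mM L-glutamine and seeded at 5,000–40,000 cells/well according to doubling time. They are preincubated 24 h at 37 °C in 5% CO2, and Tz plates are TCA-fixed at drug addition. Drug stock is in DMSO, diluted in medium with gentamicin, and tested at five concentrations (100, 10, 1.0, 0.1, […]). Protein is read by SRB staining. GI50, TGI and LC50 are derived relative to time-zero and control wells.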

SK-MEL-5 [3] = test: (§5) Cytotoxicity against human SK-MEL-5 cells after 24 hrs by SRB assay; format: functional; settings: SK-MEL-5, 24 h; method in brief: as §1
UACC-62 [4] = test: (§6) Cytotoxicity against human UACC62 cells after 24 hrs by SRB assay; format: functional; settings: UACC-62, 24 h; method in brief: as §4
NCI/ADR-RES = test: Cytotoxicity against human NCI/ADR-RES cells after 24 hrs by SRB assay; format: functional; method in brief: as §1
OVCAR-8 [5] = test: (§7) Cytotoxicity against human OVCAR8 cells after 24 hrs by SRB assay; format: functional; settings: OVCAR-8, 24 h; method in brief: as §1
SK-OV-3 [6] = test: (§8) Cytotoxicity against human SKOV3 cells after 24 hrs by SRB assay; format: functional; settings: SK-OV-3, 24 h; method in brief: as §1
RXF 393 = test: Cytotoxicity against human RXF393 cells after 24 hrs by SRB assay; format: functional; settings: RXF 393, 24 h; method in brief: as §1
SN12C = test: Cytotoxicity against human SN12C cells after 24 hrs by SRB assay; format: functional; method in brief: as §1
MDA-MB-231 = test: Cytotoxicity against human MDA-MB-231 cells after 24 hrs by SRB assay; format: functional; settings: MDA-MB-231, 24 h; method in brief: as §1
SR [7] = test: (§9) Cytotoxicity against human SR cells after 24 hrs by SRB assay; format: cell-based
Method in brief: (§10)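 NCI 60-cell-line screen: cells grown in RPMI 1640 with 5% FBS and 2 mM L-glutamine, seeded at 5,000–40,000 cells/well by doubling time, and preincubated 24 h at 37 °C in 5% CO2. Time-zero plates were TCA-fixed. DMSO stocks were diluted in medium with gentamicin to five concentrations (100, 10, 1.0, 0.1, […]). Protein was read by SRB, and GI50, TGI and LC50 were derived against time-zero.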

EKVX = test: Cytotoxicity against human EKVX cells after 24 hrs by SRB assay; format: cell-based
Method in brief: (§11)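 NCI 60-cell screen. Cells grown in RPMI 1640 with 5% FBS and 2 mM L-glutamine, seeded at 5,000–40,000 cells/well, preincubated 24 h at 37 °C in 5% CO2. Drug stock in DMSO, diluted in medium with gentamicin; five final concentrations, 100, 10, 1.0, 0.1 and […]. Time-zero plates were TCA-fixed. Protein read by SRB staining; GI50, TGI and LC50 taken relative to time-zero.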

NCI-H226 = test: Cytotoxicity against human NCI-H226 cells after 24 hrs by SRB assay; format: cell-based; settings: nci-h226, 24 h; method in brief: as §11
NCI-H522 = test: Cytotoxicity against human NCI-H522 cells after 24 hrs by SRB assay; format: cell-based; settings: nci-h522, 24 h; method in brief: as §11
A549 = test: Cytotoxicity against human A549 cells after 24 hrs by SRB assay; format: cell-based; settings: a549, 24 h; method in brief: as §11
HCT-15 [8] = test: as §2; format: cell-based; settings: hct-15, 24 h; method in brief: as §11
SF-539 = test: Cytotoxicity against human SF539 cells after 24 hrs by SRB assay; format: cell-based; settings: sf-539, 24 h; method in brief: as §11
SNB-19 = test: Cytotoxicity against human SNB19 cells after 24 hrs by SRB assay; format: cell-based; settings: snb-19, 24 h; method in brief: as §10
SNB-75 [9] = test: as §3; format: cell-based; settings: snb-75, 24 h; method in brief: as §10
LOX IMVI = test: Cytotoxicity against human LOXIMVI cells after 24 hrs by SRB assay; format: cell-based; method in brief: as §11
RPMI-8226 = test: Cytotoxicity against human RPMI8226 cells after 24 hrs by SRB assay; format: functional; settings: RPMI-8226, 24 h; method in brief: as §1
SR [10] = test: as §9; format: functional; method in brief: as §4
CCRF-CEM = test: Cytotoxicity against human CCRF-CEM cells after 24 hrs by SRB assay; format: functional; method in brief: as §1
MDA-MB-435 = test: Cytotoxicity against human MDA-MB-435 cells after 24 hrs by SRB assay; format: cell-based; settings: mda-mb-435, 24 h; method in brief: as §11
SK-MEL-5 [11] = test: as §5; format: cell-based; settings: sk-mel-5, 24 h; method in brief: as §11
UACC-62 [12] = test: as §6; format: cell-based; settings: uacc-62, 24 h; method in brief: as §10
OVCAR-8 [13] = test: as §7; format: cell-based; settings: ovcar-8, 24 h; method in brief: as §11
SK-OV-3 [14] = test: as §8; format: cell-based; settings: sk-ov-3, 24 h; method in brief: as §10
ACHN = test: Cytotoxicity against human ACHN cells after 24 hrs by SRB assay; format: cell-based; method in brief: as §11
CAKI-1 = test: Cytotoxicity against human CAKI-1 cells after 24 hrs by SRB assay; format: cell-based; settings: caki-1, 24 h; method in brief: as §11
DU-145 = test: Cytotoxicity against human DU145 cells after 24 hrs by SRB assay; format: cell-based; settings: du-145, 24 h; method in brief: as §11
MDA-MB-468 = test: Cytotoxicity against human MDA-MB-468 cells after 24 hrs by SRB assay; format: cell-based; settings: mda-mb-468, 24 h; method in brief: as §11

Structure (SMILES): COc1ccc(C(=O)/C=C/c2cc3ccccc3[nH]c2=O)cc1
- GI50 (MOLT-4): 3.39 µM
- TGI (MOLT-4): > 100 µM
- GI50 (HOP-62): 3.68 µM
- TGI (HOP-62): 11.6 µM
- GI50 (NCI-H23): 2.9 µM
- TGI (NCI-H23): 14.9 µM
- GI50 (NCI-H460): 2.75 µM
- TGI (NCI-H460): 8.34 µM
- GI50 (HCT-15 [1]): 3.18 µM
- TGI (HCT-15 [1]): 21.1 µM
- GI50 (HT-29): 3.67 µM
- TGI (HT-29): > 100 µM
- GI50 (KM12): 2.85 µM
- TGI (KM12): 7.81 µM
- GI50 (SNB-75 [2]): 2.29 µM
- TGI (SNB-75 [2]): 10.1 µM
- GI50 (SK-MEL-5 [3]): 5.73 µM
- TGI (SK-MEL-5 [3]): 18.1 µM
- GI50 (UACC-62 [4]): 4.38 µM
- TGI (UACC-62 [4]): 19.3 µM
- GI50 (NCI/ADR-RES): 2.63 µM
- TGI (NCI/ADR-RES): 8.44 µM
- GI50 (OVCAR-8 [5]): 3.57 µM
- TGI (OVCAR-8 [5]): > 100 µM
- GI50 (SK-OV-3 [6]): 4.44 µM
- TGI (SK-OV-3 [6]): > 100 µM
- GI50 (RXF 393): 3.41 µM
- TGI (RXF 393): 8.53 µM
- GI50 (SN12C): 3.17 µM
- TGI (SN12C): > 100 µM
- GI50 (MDA-MB-231): 3.29 µM
- TGI (MDA-MB-231): 17.9 µM
- LC50 (SR [7]): > 100 µM
- LC50 (EKVX): > 100 µM
- LC50 (NCI-H226): > 100 µM
- LC50 (NCI-H522): > 100 µM
- LC50 (A549): > 100 µM
- LC50 (HCT-15 [8]): > 100 µM
- LC50 (SF-539): 45.5 µM
- LC50 (SNB-19): 75.8 µM
- LC50 (SNB-75 [9]): 47.2 µM
- LC50 (LOX IMVI): 33.3 µM
- GI50 (RPMI-8226): 2.79 µM
- TGI (RPMI-8226): > 100 µM
- GI50 (SR [10]): 2.83 µM
- TGI (SR [10]): > 100 µM
- GI50 (CCRF-CEM): 4.04 µM
- TGI (CCRF-CEM): > 100 µM
- LC50 (MDA-MB-435): 91.6 µM
- LC50 (SK-MEL-5 [11]): 45 µM
- LC50 (UACC-62 [12]): 60.2 µM
- LC50 (OVCAR-8 [13]): > 100 µM
- LC50 (SK-OV-3 [14]): > 100 µM
- LC50 (ACHN): 57 µM
- LC50 (CAKI-1): 6.9 µM
- LC50 (DU-145): 35.8 µM
- LC50 (MDA-MB-468): 39.8 µM
